# From PubChem
# Only some compounds are listed: those with a hit (about 4.8% of all), similar ones and a draw of the others.
# WT yeast gro inh – growth inhibition of WT yeast, mitochondrial fusion screen; inhibition, % at 10 µM; mitochondrial fusion phenotypic screen, WT strain; actives 2.1% (n = 190,000); AID 1362; in the data active means inhibition above about 58%; tested in S. cerevisiae
# Mot1-301 SUMO – blocks SUMOylation pathway, rescuing yeast Mot1-301 growth. actives 1% (n = 320,000). growth rescue, % at 18.8 µM. S. cerevisiae Mot1-301 growth rescue, ATP luminescence, 38.5C; percent above DMSO median, 100 means doubled;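 active means every valid replicate shows activation above 250% relative to neutral control wells; inactive means the rest, any valid replicate at or below 250%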;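 further: OY570 slx delta 5 strain wells were the positive control but not used for scaling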
# Beta apoptosis – beta cell apoptosis inhibition | INS-1E cytokine-induced death, ATP luminescence, 48 h; percent of positive-control rescue, neutral wells zero | protection from apoptosis, % (no concentration beside the values) | actives 0.8% (n = 300,000) | AID 435005;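 active means Every replicate reaches about 75%, or at least half do and their mean reaches it too, limit read from the data; inconclusive means At least half of replicates reach the limit but their mean does not; inactive means Under half of replicates reach the limit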;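 further: 0% = cytokine-treated negative control wells and 100% = positive control rescue; higher means more ATP so stronger rescue from cytokine killing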
# T cruzi inh – blocks replication of Trypanosoma cruzi. T. cruzi beta-gal in NIH3T3, luminescence, 90 h. actives 1.4% (n = 300,000). AID 1885. inhibition, % (no concentration beside the values);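 active means mean inhibition across valid replicates above about 55%, limit read from the data; inconclusive means mean below that limit but half or more replicates reach it; inactive means mean below it, under half of replicates reach it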;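 further: signal also drops with host cell toxicity which is not excluded here; 0% = plate median of DMSO wells and 100% = zero luminescence signal; higher percent means less beta-gal luminescence so fewer parasites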
#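 System: NIH/3T3 fibroblasts plus reporter T. cruzi. Medium: DMEM plus 2% FBS. Probe or stimulus: 5000 reporter trypomastigotes per well. Compound: single 50 nL compound addition per well in DMSO. Incubation: co-culture of at least 90 h after 3 h attachment. Detection: GalScreen β-gal luminescence, detergent lysis, 60 min. Evaluation: parasite load inhibition, %.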
# Efflux pump mplx – antifungal efflux pump inhibition, Nile Red retention | S. cerevisiae Candida pump triplex | inhibition, % at 10 µM | actives 0.44% (n = 330,000) | AID 485275;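 active means plate passing quality check with inhibition over a set limit, or well fluorescence over plate mean plus 4 SD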;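 further: Nile Red retained in pooled yeast measured as flow cytometry median fluorescence; 0% = buffer negative control and 100% = Enniatin B positive control; higher means more Nile Red kept so more efflux inhibition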
# CSC inhib – blocks cancer stem cells; cancer stem cell-like cells viability, luminescence; actives 1.1% (n = 300,000); inhibition, % at 7.5 µM; in the data active means inhibition above about 75%; inconclusive means no clear call, values can overlap the other calls; tested in HMLE shEcad cells
# Starred values were filed as active, the others as inactive; u = inconclusive; x = no result given.
SMILES,WT yeast gro inh,Mot1-301 SUMO,Beta apoptosis,T cruzi inh,Efflux pump mplx,CSC inhib
O=C(COC(=O)c1ccc(Cl)nc1)Nc1ccc(N2CCCCC2)cc1,x,1,-5,x,0,x
O=C(N/N=C/c1ccsc1)c1ccc2ccccc2n1,-9,3,-2,-20,0,-6
CC(=O)OCCCNc1cc(Sc2ccc(Cl)cc2)c2nonc2c1[N+](=O)[O-],-14,68,-1,33,0,81*
Cc1ccc2oc(=O)cc(CN3CCN(C/C=C/c4ccccc4)CC3)c2c1,x,-11,7,57*,0,9
Cc1ccc(Nc2nc(N3CCN(C)CC3)nc(N)c2[N+](=O)[O-])cc1C,83*,3,-4,23,0,6
Cc1ccccc1-c1ccc(Nc2ccc(N3CCOCC3)cc2)nn1,-10,1,1,70*,0,-6
CCc1ccccc1Nc1nn2c(=O)c3ccc(C(=O)NCc4ccccn4)cc3nc2s1,x,5,9,37,0,83*
COc1cc(NC(=O)c2cccs2)ccc1NC(=O)Cc1ccccc1,x,14,1,-11,0,-5
Cc1ccc(-c2nc(NC(=O)c3ccc(S(=O)(=O)N(CCC#N)CCC#N)cc3)sc2-c2ccccc2)cc1,-6,10,1,56*,1,9
Cc1cccc(-c2nc(Nc3ccc(N4CCOCC4)cc3)c3ccccc3n2)c1,51,37,3,56*,0,67
Cc1ccc(S(=O)(=O)N2CCOCC2)cc1NC(=O)CSc1nnc(NC2CC2)s1,x,-15,-1,x,0,3
c1ccc(-c2cc(-c3nc4ccccc4[nH]3)c3ccccc3n2)cc1,60*,3,21,55*,0,64
CCc1cc2c(=O)nc3n(c2s1)Cc1ccccc1/C3=C(/O)c1ccc(F)cc1,22,-11,7,2,0,81*
CC(C)(C)c1ccc(-c2nc3c(C#N)c(-c4ccc5c(c4)OCO5)ccn3n2)cc1,-1,-13,-6,64*,0,-8
O=C(COC(=O)c1cc(-c2ccccc2)nc2ccccc12)NCC1CCCO1 (stereo not given),19,9,-2,-10,0,0
OCC1(Cc2cccc(C(F)(F)F)c2)CCN(Cc2cc(F)cc(F)c2)CC1,69*,9,0,15,0,13
CC(=O)c1cccc(NC(=O)C(C)OC(=O)CCN=C2NS(=O)(=O)c3ccccc32)c1 (stereo not given),x,-11,-3,-11,0,21
CCc1cc2ccc(C)c(C)c2nc1SCC(=O)NNC(=O)c1ccco1,x,-5,0,2,0,-6
O=C(CSc1nc2cc(Cl)ccc2o1)NCCc1ccccc1,68*,3,-14,-6,0,-9
CC1(c2ccc(O)cc2)NC(=O)N(c2ccccc2)N1 (stereo not given),-2,32,-3,-12,0,109*
O=C(CSc1nc(Nc2ccccc2)nc(N2CCOCC2)n1)Nc1ccc([N+](=O)[O-])cc1,12,-17,2,57*,0,33
COc1ccc(-c2nc(-c3ccc(O)cc3O)cs2)cc1OC,46,x,x,35,x,x
CC(C)(C)n1nc(-c2ccc(Cl)cc2)c2c(N)ncnc21,3,7,-24,48,0,-3
Cc1cc(NC2CCCC2)n2nc(C)c(-c3ccccc3)c2n1,x,-8,11,60*,0,43
O=C(Cn1nc(-c2ccccc2)c2ccccc2c1=O)Nc1ccc(F)cc1,x,4,-5,-11,0,-14
SMILES,WT yeast gro inh,Mot1-301 SUMO,Beta apoptosis,T cruzi inh,Efflux pump mplx,CSC inhib
CN(C)c1cc[n+](CC(=O)c2ccc(-c3ccccc3)cc2)cc1,73*,x,106*,56*,0,13
O=[N+]([O-])c1cc(S(=O)(=O)NCCN2CCOCC2)ccc1Sc1nnnn1-c1ccccc1,7,-26,-15,5,0,55
O=S(=O)(Nc1cc(Cl)ccc1N1CCCCC1)c1cccs1,60*,0,1,13,0,-17
COc1ccc(CC(=O)NNC2=Nc3cccc4cccc2c34)cc1OC,x,5,-2,8,0,-2
CN(C)CCCN(C(=O)CCOc1ccccc1)c1nc2ccc(F)cc2s1,35,x,x,x,x,x
COc1ccccc1/C=C\C=N\n1c(C2CCCCC2)n[nH]c1=S,70*,126,-6,0,0,3
CCCN1Cc2cccc(C(=O)NC(CC(=O)OCC)c3ccc(C)cc3)c2C1=O (stereo not given),66*,0,-3,27,0,6
CCOc1ccc(S(=O)(=O)NCc2ccc3c(c2)OCO3)cc1,x,8,x,11,0,-4
CCCNC(=O)c1ccc(N2CCC3(CC2)CC(c2ccccc2)=NO3)c(NC(=O)Cc2ccc(F)cc2)c1,x,16,10,14,0,5
CCN(CC)S(=O)(=O)c1ccc(NCCCn2ccnc2)c([N+](=O)[O-])c1,x,-7,-1,21,0,44
CC(C)(C)c1cc(C(=O)N/N=C/c2ccccc2O)n(-c2ccccc2)n1,-14,3,85*,31,0,117*
